Each structure is given as a SMILES string.

Assay [1] has as its system CCRF-CEM. Kind of assay: Cytotoxicity against human CCRF-CEM cells by CCK-8 assay. It is filed as functional, cell-based. In outline: (§1)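 CCRF-CEM or P-glycoprotein-overexpressing CEM/ADR5000 leukemia cells in RPMI1640. CEM/ADR5000 maintained by treatment with 5000 ng/mL doxorubicin every other week for three days. Viability by CCK-8: reagent added, 3 h at 37 °C, absorbance 450 nm. IC50 from dose–response curves. At least two independent experiments, each with 6 parallel measurements (12 values per concentration), mean ± SEM.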

Assay [2] can be described thus: Cytotoxicity against human CEM/ADR5000 by CCK-8 assay. The assay is classed as functional. In outline: as §1
For assay [3], the system named is CCRF-CEM. Kind of assay: Selectivity ratio of IC50 for human CEM/ADR5000 cells to IC50 for human CCRF-CEM cells. It is filed as functional.

For `C[C@H]1[C@H](OC(=O)CCC(=O)NCC(O)CNC(=O)CCC(=O)O[C@@H]2O[C@@H]3O[C@@]4(C)CC[C@H]5[C@H](C)CC[C@@H]([C@H]2C)[C@@]35OO4)O[C@@H]2O[C@@]3(C)CC[C@H]4[C@H](C)CC[C@@H]1[C@@]24OO3` (some centres not stated), the 50% inhibitory concentration (IC50) in the assay on CCRF-CEM [1] came to 2160 nM; in assay [2], 1210 nM. Further, the “Ratio IC50” value with CCRF-CEM [3] was 0.56.

`C[C@H]1[C@H](OC(=O)CCC(=O)NCc2cccc(CNC(=O)CCC(=O)O[C@@H]3O[C@@H]4O[C@@]5(C)CC[C@H]6[C@H](C)CC[C@@H]([C@H]3C)[C@@]46OO5)c2)O[C@@H]2O[C@@]3(C)CC[C@H]4[C@H](C)CC[C@@H]1[C@@]24OO3`: the figures for the IC50 (with CCRF-CEM [1]; in assay [2]) were 1600 nM and 1510 nM, respectively. Also, the “Ratio IC50” value with CCRF-CEM [3] worked out at 0.94.

Compound `C[C@H]1[C@H](OC(=O)CCC(=O)NCCCNC(=O)CCC(=O)O[C@@H]2O[C@@H]3O[C@@]4(C)CC[C@H]5[C@H](C)CC[C@@H]([C@H]2C)[C@@]35OO4)O[C@@H]2O[C@@]3(C)CC[C@H]4[C@H](C)CC[C@@H]1[C@@]24OO3` had a half-inhibitory concentration (IC50) in assay [2] of 200 nM. For the same compound, the “Ratio IC50” value with CCRF-CEM [3] is 0.17.

With `COc1cccc2c1C(=O)c1c(O)c3c(c(O)c1C2=O)C[C@@](O)(C(=O)CO)C[C@@H]3O[C@H]1C[C@H](N)[C@H](O)[C@H](C)O1` [DOXORUBICIN], the half-inhibitory concentration (IC50) in the assay with CCRF-CEM [1] is 37 nM; in assay [2] it was more than 5200 nM. The “Ratio IC50” value in the assay on CCRF-CEM [3] was more than 140.

In assay [2], `C[C@H]1[C@H](OC(=O)CCC(=O)O)O[C@@H]2O[C@@]3(C)CC[C@H]4[C@H](C)CC[C@@H]1[C@@]24OO3` [ARTESUNATE] had a 50% inhibitory concentration (IC50) of 1200 nM. In addition, the “Ratio IC50” value with CCRF-CEM [3] is on record as 0.67.

Consider `C[C@H]1[C@H](OC(=O)CCC(=O)NCCCCCCCCNC(=O)CCC(=O)O[C@@H]2O[C@@H]3O[C@@]4(C)CC[C@H]5[C@H](C)CC[C@@H]([C@H]2C)[C@@]35OO4)O[C@@H]2O[C@@]3(C)CC[C@H]4[C@H](C)CC[C@@H]1[C@@]24OO3`, for which the values for the 50% inhibitory concentration (IC50) (in the assay with CCRF-CEM [1]; in assay [2]) were 2940 nM and 3040 nM, respectively. Besides, the “Ratio IC50” value in the assay with CCRF-CEM [3] is 1.03.

`C[C@@H]1CC[C@H]2[C@@H](C)C(=O)O[C@@H]3O[C@@]4(C)CC[C@@H]1[C@]32OO4` [ARTEMISININ]: in the assay with CCRF-CEM [3], the “Ratio IC50” value turned out to be 0.73.

The values above are taken from ChEMBL document CHEMBL2086346, “New artesunic acid homodimers: potent reversal agents of multidrug resistance in leukemia cells” (Bioorg Med Chem, 2012).
